According to ChEMBL document CHEMBL3588858, “Peptidomimetic β-Secretase Inhibitors Comprising a Sequence of Amyloid-β Peptide for Alzheimer's Disease” (J Med Chem, 2015):
Numbered stars: 1 amine (or outer) side, 2 acyl side, 3 side chain; on linkers, the order of the positions; unused ones are H or OH. Square brackets hold non-standard residues; d marks the D form. Peptide text beside a SMILES is read from it. LeuΨ(S-CHOHCH2)Ala = CC(C)C[C@H](N[*:1])[C@@H](O)C[C@@H](C)C(=O)[*:2]

How the values were obtained:
Serum [1] = experiment: Metabolic stability in female mouse serum at 0.53 mg/kg, iv by HPLC-FLU analysis; type: ADME, organism-based; settings: in vivo
Outline: (§1)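 Female mice (8–12 weeks, 22–37 g) and male Wistar rats (8–12 weeks, 182–201 g) were fasted 24 h, then dosed iv at 0.53 mg/kg in PBS, in triplicate. Animals were sacrificed at 0.5, 1 and 2 h under pentobarbital. Blood was taken by cardiac puncture and brains perfused with chilled saline. Serum was acetonitrile-precipitated. Whole mouse brain, or rat cortex and hippocampus, was homogenized with an internal standard, HPLC-purified, then analysed by HPLC-FLU and ESI LC-MS.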

[2] = Half life in human serum by HPLC-FLU analysis; type: ADME, cell-free
Outline: (§2)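 Peptide solution (50 µM in PBS, 2% DMSO) was mixed 1:4 with human serum or 10% mouse brain homogenate (PBS, 0.5% Triton X-100) and incubated at 37 °C for varying times. Reactions were stopped with acetonitrile and proteins spun out. Intact peptide was quantified by HPLC-FLU against per-compound calibration curves, following decay to about 50%. t1/2 was interpolated from a monophasic model fit; n = 3.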

[3] = Cytotoxicity against human Caco2 cells assessed as cell viability at 25 to 50 uM after 4 to 24 hrs by MTS assay; type: cell-based; settings: Caco-2 cells, read-out: Activity
Outline: (§3)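 Confluent Caco-2 cells (passage 26 to 41, grown in high-glucose DMEM with 10% FBS and 1% non-essential amino acids) exposed to test compounds from 2.5 nM to 50 µM in DMEM with 0.5% FBS for 4 h or 24 h. Medium replaced by MTS, 4 h at 37 °C, absorbance read at 490 nm. Viability given as % of cells in 0.5% FBS DMEM.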

Cortex [4] = experiment: Metabolic stability in Wistar rat brain cortex at 0.53 mg/kg, iv after 2 hrs by HPLC-FLU analysis; type: ADME, organism-based; settings: in vivo; outline: as §1
Homo sapiens = species on record: Homo sapiens; experiment: Selectivity ratio of Ki(app) for human recombinant BACE2 to Ki for human recombinant BACE1
Serum [5] = experiment: Metabolic stability in Wistar rat serum at 0.53 mg/kg, iv after 2 hrs by HPLC-FLU analysis; type: ADME, organism-based; settings: in vivo; outline: as §1
Caco-2 = experiment: Cytotoxicity against human Caco2 cells assessed as cell viability at 25 to 50 uM after 24 hrs by MTS assay; type: cell-based; settings: caco-2, 24 h; outline: as §3
Brain [6] = experiment: Retention time of the compound in female mouse brain at 0.53 mg/kg, iv by HPLC-FLU analysis; type: ADME, organism-based; settings: in vivo; outline: as §1
[7] = Half life in mouse brain by HPLC-FLU analysis; type: ADME, tissue-based; outline: as §2
Brain [8] = experiment: Retention time of the compound in female mouse brain treated with 0.53 mg/kg, iv (3S,6S,9S,12S,15S,18S,21R,23S,24S,27S,30S,33S)-33-acetamido-15-benzyl-3-carbamoyl-6-(2-carboxyethyl)-27-(carboxymethyl)-23-hydroxy-12-(4-hydroxybenzyl)-24,30-diisobutyl-18-isopropyl-9,21-dimethyl-5,8,11,14,17,20,26,29,32-nonaoxo-4,7,10,13,16,19,25,28,31-nonaazahexatriacontane-1,36-dioic acid by HPLC-FLU analysis; type: ADME, organism-based; settings: in vivo; outline: as §1
Serum [9] = experiment: Drug formation in Wistar rat serum treated with 0.53 mg/kg, iv (3S,6S,9S,12S,15S,18S,21R,23S,24S,27S,30S,33S)-33-acetamido-15-benzyl-3-carbamoyl-6-(2-carboxyethyl)-27-(carboxymethyl)-23-hydroxy-12-(4-hydroxybenzyl)-24,30-diisobutyl-18-isopropyl-9,21-dimethyl-5,8,11,14,17,20,26,29,32-nonaoxo-4,7,10,13,16,19,25,28,31-nonaazahexatriacontane-1,36-dioic acid measured after 2 hrs by HPLC-FLU/LC-MS …; type: ADME, organism-based; settings: in vivo
[10] = Drug uptake in female mouse brain at 0.53 mg/kg, iv up to 1 hr by HPLC-FLU analysis; type: ADME, organism-based; settings: read-out: Drug uptake; outline: as §1
Brain [11] = experiment: Drug formation in female mouse brain treated with 0.53 mg/kg, iv (3S,6S,9S,12S,15S,18S,21R,23S,24S,27S,30S,33S)-33-acetamido-15-benzyl-3-carbamoyl-6-(2-carboxyethyl)-27-(carboxymethyl)-23-hydroxy-12-(4-hydroxybenzyl)-24,30-diisobutyl-18-isopropyl-9,21-dimethyl-5,8,11,14,17,20,26,29,32-nonaoxo-4,7,10,13,16,19,25,28,31-nonaazahexatriacontane-1,36-dioic acid measured up to 2 hrs by HPLC-FLU/LC-MS …; type: ADME, organism-based; settings: in vivo
Cortex [12] = experiment: Drug formation in Wistar rat brain cortex treated with 0.53 mg/kg, iv (3S,6S,9S,12S,15S,18S,21R,23S,24S,27S,30S,33S)-33-acetamido-15-benzyl-3-carbamoyl-6-(2-carboxyethyl)-27-(carboxymethyl)-23-hydroxy-12-(4-hydroxybenzyl)-24,30-diisobutyl-18-isopropyl-9,21-dimethyl-5,8,11,14,17,20,26,29,32-nonaoxo-4,7,10,13,16,19,25,28,31-nonaazahexatriacontane-1,36-dioic acid measured after 2 hrs by …; type: ADME, organism-based; settings: in vivo

Compound | Stability (Serum [1]) | half-life [2] [h] | viability at 50 µM [3] [%] | Stability (Cortex [4]) | Ratio (Homo sapiens) | Stability (Serum [5]) | Activity (Caco-2) | Retention_time (Brain [6]) [min] | half-life [7] [h] | viability at up to 50 µM [3] [%] | Retention_time (Brain [8]) [min] | Drug metabolism (Serum [9]) | concentration at 1 h [10] [nM] | Drug metabolism (Brain [11]) | Drug metabolism (Cortex [12])
CC(=O)N[C@@H](CCC(=O)O)C(=O)N[C@@H](CC(C)C)C(=O)N[C@@H](CC(=O)O)C(=O)N[C@@H](CC(C)C)[C@@H](O)C[C@@H](C)C(=O)N[C@H](C(=O)N[C@@H](Cc1ccccc1)C(=O)N[C@@H](Cc1ccc(O)cc1)C(=O)N[C@@H](C)C(=O)N[C@@H](CCC(=O)O)C(=O)N[C@@H](CC(=O)O)C(N)=O)C(C)C (Ac-ELD[LeuΨ(S-CHOHCH2)Ala]VFYAED-NH2) | Unstable | 6 | > 80 | Unstable | 9.2 | Stable | Non-toxic | 23.6 | 3.43 | – | – | – | – | – | –
CC(C)C[C@H](NC(=O)[C@@H](N)CCC(=O)O)C(=O)N[C@@H](CC(=O)O)C(=O)N[C@@H](CC(C)C)[C@@H](O)C[C@@H](C)C(=O)N[C@H](C(=O)N[C@@H](CCC(=O)O)C(=O)N[C@@H](Cc1ccccc1)C(=O)O)C(C)C (H-ELD[LeuΨ(S-CHOHCH2)Ala]VEF-OH) | – | 2.2 | > 80 | – | – | – | Non-toxic | – | 5.8 | – | – | – | – | – | –
CC(C)C[C@H](NC(=O)[C@@H](N)CCC(=O)O)C(=O)N[C@@H](CC(=O)O)C(=O)N[C@@H](CC(C)C)[C@@H](O)C[C@@H](C)C(=O)N[C@H](C(=O)N[C@@H](Cc1ccccc1)C(=O)N[C@@H](Cc1ccccc1)C(=O)N[C@@H](C)C(=O)N[C@@H](CCC(=O)O)C(=O)N[C@@H](CC(=O)O)C(N)=O)C(C)C (H-ELD[LeuΨ(S-CHOHCH2)Ala]VFFAED-NH2) | – | – | > 80 | – | 3.7 | – | Non-toxic | – | – | – | – | – | – | – | –
CC(C)C[C@H](NC(=O)[C@@H](N)CCC(=O)O)C(=O)N[C@@H](CC(=O)O)C(=O)N[C@@H](CC(C)C)[C@@H](O)C[C@@H](C)C(=O)N[C@H](C(=O)N[C@@H](Cc1ccccc1)C(=O)N[C@@H](Cc1ccc(O)cc1)C(=O)N[C@@H](C)C(=O)N[C@@H](CCC(=O)O)C(=O)N[C@@H](CC(=O)O)C(N)=O)C(C)C (H-ELD[LeuΨ(S-CHOHCH2)Ala]VFYAED-NH2) | – | 2.1 | – | – | 7.5 | – | Non-toxic | – | 2.3 | > 80 | – | – | – | – | –
CC(C)C[C@H](NC(=O)[C@@H](N)CCC(=O)O)C(=O)N[C@@H](CC(=O)O)C(=O)N[C@@H](CC(C)C)[C@@H](O)C[C@@H](C)C(=O)N[C@H](C(=O)N[C@@H](Cc1ccccc1)C(=O)N[C@@H](Cc1ccc(O)cc1)C(=O)N[C@@H](C)C(=O)N[C@@H](CCC(=O)O)C(=O)N[C@@H](CC(=O)O)C(=O)O)C(C)C (H-ELD[LeuΨ(S-CHOHCH2)Ala]VFYAED-OH) | – | 3 | – | – | 7.5 | – | – | – | 6 | – | 22.9 | metabolite_detected | 20 | metabolite_detected | metabolite_detected
